Rows were chosen to be rich in hits. Some 2.8% of all compounds tested hit in one or more screens of this group.
SR-BI DiI inh = inhibitors of mouse SR-BI mediated HDL lipid uptake. ldlA[mSR-BI] CHO cells, DiI-HDL uptake fluorescence, 3 h. inhibition, % at 12.5 µM. 320,000 tested, 0.96% active. AID 488896;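 active = mean replicate inhibition of at least 70% and a set share of replicates each scoring 70 or more; inconclusive = meets just one of the two criteria; inactive = fails both criteria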;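 also: 0% = median of neutral control wells and 100% = median of positive control wells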
Target sequence (Q61009 whole entry, looked up): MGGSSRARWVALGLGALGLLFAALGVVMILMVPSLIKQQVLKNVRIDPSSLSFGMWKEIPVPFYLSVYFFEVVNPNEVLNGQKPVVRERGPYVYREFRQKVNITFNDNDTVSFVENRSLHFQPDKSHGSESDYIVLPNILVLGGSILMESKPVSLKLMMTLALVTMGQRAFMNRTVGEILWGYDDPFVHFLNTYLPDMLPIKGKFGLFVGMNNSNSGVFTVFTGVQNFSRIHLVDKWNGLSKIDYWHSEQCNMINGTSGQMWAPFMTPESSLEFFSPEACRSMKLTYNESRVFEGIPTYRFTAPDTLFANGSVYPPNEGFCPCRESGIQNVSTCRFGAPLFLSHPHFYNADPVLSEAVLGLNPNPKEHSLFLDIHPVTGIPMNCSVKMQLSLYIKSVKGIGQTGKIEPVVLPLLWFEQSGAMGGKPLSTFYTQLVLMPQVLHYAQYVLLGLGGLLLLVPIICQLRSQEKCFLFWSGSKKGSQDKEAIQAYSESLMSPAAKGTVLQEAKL
dFosB activator = activators of mouse delta FosB homodimer; activation, % at 25 µM; P13346; 340,000 tested, 0.99% active; purified delta FosB, TAMRA-CDK5 oligo fluorescence polarization; percent of positive-control signal above neutral wells;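 active = mean activation above about 17%, with every replicate also reaching it, limit read from the data, passing the limit was not always enough; inconclusive = only one of the two conditions met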
CAL PDZ FP-1 = blocks peptide binding to human CAL PDZ domain; Q9HD26; purified CAL PDZ, TMR-peptide fluorescence polarization, 1 h; inhibition, % at 20 µM; 330,000 tested, 0.02% active;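 active = highest replicate inhibition of at least 40%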;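 also: plate controls were DMSO neutral control wells for no effect and unlabeled competitor peptide control wells for full effect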
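Control set: unlabelled peptide and DMSO controls / Material: purified CerCALP PDZ construct / Timing: 1 h incubation at room temperature before polarization reading / Doses: 20 µM, one dose / Detection: fluorescence polarization (mP)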
SR-BI uptake up = SR-BI HDL lipid transfer activation. CHO ldlA[mSR-BI] cells, DiI-HDL uptake fluorescence, 3 h; 100 = double the neutral-control signal. activation, % at 12.5 µM. 320,000 tested, 0.096% active. AID 504775;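 active = mean replicate activation of at least 60% and every replicate at or above 60%; inconclusive = mean or all-replicate condition met, but not both; inactive = mean below 60% and not all replicates reaching 60%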;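 also: 0% = median plate neutral-control signal and 100% = twice that signal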
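Assay system: LDL receptor-deficient CHO ldlA cells overexpressing murine SR-BI / Medium: BSA-supplemented, HEPES-buffered Ham's F12, pH 7.4 / Probe or stimulus: DiI-labelled HDL at 10 µg/mL final / Timing: compound with DiI-HDL co-incubation, 3 h at 37 °C / Technique: bottom-read cell fluorescence after medium removal, ex 550/em 595 nm / Measure: HDL uptake via cellular fluorescence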
CAL PDZ FP-2 = inhibitors of human CAL PDZ peptide binding. 300,000 tested, 0.92% active. Q9HD26. inhibition, % at 24.9 µM. purified CAL PDZ, TMR-peptide fluorescence polarization, 1 h;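 active = mean inhibition of at least 30% with at least half of replicates also reaching 30%; inconclusive = no clear call, values can overlap the other calls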;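 also: 0% = DMSO neutral control and 100% = excess unlabeled competitor peptide PRC23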
* hit, by the source's call; u = inconclusive; x = no result given.

SMILES | SR-BI DiI inh | dFosB activator | CAL PDZ FP-1 | SR-BI uptake up | CAL PDZ FP-2
CCOc1ccccc1NC(=O)COC(=O)C1CCC(=O)N1 (centres undefined) | -8.3 | -3.2 | 0.7 | 8.3 | -0.6
CCOC(=O)N1CCN(S(=O)(=O)c2ccc(F)cc2)CC1 | -8.4 | -2.9 | -2.6 | 8.4 | -3.9
CCOc1ccc(NC(=O)CC2C(=O)N(c3cccc(OC)c3)C(=O)N2CCOC)cc1 (centres undefined) | 1.1 | -1.7 | -2.3 | -1.1 | 59.0*
Oc1cccc(Nc2nc(O)c(/C=C3\C=Nc4ccccc43)s2)c1 | 59.6 | 52.8* | 1.8 | -59.6 | -3.5
CCCCN(C(=O)CCCSc1nc2ccccc2[nH]1)c1c(N)n(Cc2ccccc2)c(=O)[nH]c1=O | 4.5 | -7.4 | 0.2 | -4.5 | -2.6
CC(C)C(C)NC(=O)COC(=O)C1CCN(S(=O)(=O)c2ccc3c(c2)OCCO3)CC1 (centres undefined) | -9.2 | -1.7 | -2.6 | 9.2 | -2.6
COc1ccccc1N1CCN(C(=O)c2cccc(S(=O)(=O)N3c4ccccc4CC3C)c2)CC1 (centres undefined) | 67.0 | 0.5 | -0.5 | -67.0 | -5.5
CCCN(CCC)CC(C)(C)NS(=O)(=O)c1ccc(Cl)cc1 | -1.4 | -8.1 | -0.5 | 1.4 | 69.8*
Cc1ccc(NC2=Nc3ccccc3N3C2=Nc2c(c(C)nn2-c2ccccc2)C3c2ccc(O)c(O)c2)cc1 (centres undefined) | 119.3* | -3.1 | -0.4 | -119.3 | -2.7
O=C(N/N=C\c1ccc(Sc2ccccn2)o1)c1cccc(Br)c1 | 30.3 | -10.9 | -3.1 | -30.3 | 2.2
Cn1nc(C(=O)Nc2cc(Cl)ccc2N2CCCC2)c2ccccc2c1=O | 92.7* | 11.6 | -2.1 | -92.7 | x
O=C(NC(C(=O)c1ccccc1)c1ccccc1)c1ccccc1 (centres undefined) | 4.6 | -7.6 | -0.1 | -4.6 | 38.3*
COc1cc2c(cc1NC(=O)c1ccncc1)oc1ccccc12 | 77.5* | 3.9 | -1.6 | -77.5 | -3.1
COc1cccc(NC(=O)[C@@H](NC(=O)N2CCn3c2nc2ccccc23)C(C)C)c1 | 22.9 | -17.7 | -2.7 | -22.9 | -2.2
Clc1ccc2nc3ccccn3c2c1 | 11.4 | -3.2 | -0.6 | -11.4 | 53.4*
COc1ccc(OCC(=O)Nc2ccc(N3CCN(C(=O)c4ccccc4C)CC3)cc2)cc1 | 77.1* | -6.2 | -0.2 | -77.1 | -1.7
O=C(CCC(=O)c1ccccc1)Nc1ccc(C(=O)O)cc1 | -9.8 | -5.2 | 0.2 | 9.8 | -2.0
CC1CN(C(=O)COC(=O)c2ccccc2O)CC(C)O1 (centres undefined) | -17.9 | -9.3 | -2.3 | 17.9 | -3.1
O=C(NCc1cccc(F)c1)C1CCC(=O)N(C2CCCC2)C1 (centres undefined) | -8.6 | -0.1 | 0.3 | 8.6 | 84.1*
CN1/C(=C\C(=O)CSc2nnc(N)s2)C(C)(C)c2ccccc21 | -15.8 | -0.5 | 0.1 | 15.8 | -1.4
O=C(CN1C(=O)c2ccccc2C1=O)NNC1=NS(=O)(=O)c2ccccc21 | -8.6 | 2.3 | -0.7 | 8.6 | 30.1*
CS(=O)(=O)N1CCN(c2ccccc2NC(=O)c2cccc3ccccc23)CC1 | 41.0 | -8.8 | -0.8 | -41.0 | -8.8
COCCNC(=O)/C(C#N)=C/c1c(N2CCN(c3ccccc3)CC2)nc2ccccn2c1=O | -6.5 | -11.6 | 1.7 | 6.5 | 57.2*
COc1ccc2sc(-c3ccc(N(C)C)cc3)c(-c3cnc(OC)nc3)c2c1 | 82.0* | -2.7 | 0.1 | -82.0 | -4.3
COc1ccccc1CN(C)C(=O)COC(=O)c1c(C)noc1C | 4.4 | -9.8 | -0.2 | -4.4 | -6.1
SMILES | SR-BI DiI inh | dFosB activator | CAL PDZ FP-1 | SR-BI uptake up | CAL PDZ FP-2
CCn1c(SCc2ccc(F)cc2)nnc1C1CCN(S(=O)(=O)c2ccc(OC)cc2)CC1 | -8.5 | -9.7 | -2.0 | 8.5 | 48.9*
Cc1ccc(NC(=O)/C=C/c2ccc(S(=O)(=O)N3CCOCC3)cc2)cc1S(=O)(=O)N(C)C | 85.8* | -21.7 | -5.3 | -85.8 | x
Cc1ccc(-c2cc(C(=O)Nc3c(C)n(C)n(-c4ccccc4)c3=O)c3ccccc3n2)cc1 | 73.5* | -3.1 | -0.9 | -73.5 | -0.1
COc1ccc(CN2CCN(S(=O)(=O)c3ccc(NC(C)=O)cc3)CC2)c(OC)c1OC | -6.5 | -12.3 | -1.6 | 6.5 | 21.8
CCC(C)(C)C1CCC(NC(=O)c2ccc(S(=O)(=O)N3CCOCC3)cc2)CC1 (centres undefined) | -66.6 | -3.6 | -0.3 | 66.6* | -4.3
CNC(=O)COC(=O)c1cc(NC(=O)c2ccco2)c(OC)c(OC)c1 | 18.6 | 6.5 | -0.9 | -18.6 | -5.6
CSCCCN1CCC(n2nccc2NC(=O)CCCc2ccccc2)CC1 | -3.3 | -4.0 | -2.5 | 3.3 | -3.7
CCOc1ccccc1C(=O)Nc1ccccc1C(N)=O | 33.7 | -3.7 | -2.3 | -33.7 | -2.5
Cc1ccc(NC(=O)CCc2c(C)nn(-c3ccc(N4CCOCC4)nn3)c2C)cc1C | 79.2* | -5.7 | -4.5 | -79.2 | -6.6
COc1cccc(C(=O)Nc2ccc3nc4n(c(=O)c3c2)CCCC4)c1 | 3.8 | -28.9 | -1.6 | -3.8 | 63.1*
CC(CCc1ccccc1)NC(=O)c1ccc(F)cc1 (centres undefined) | x | 3.6 | 0.3 | x | 2.5
CCN1CCN(CCNC(=O)c2ccc(CS(=O)c3ccc(Cl)cc3)o2)CC1 (centres undefined) | 10.9 | 3.2 | -2.1 | x | -5.3
O=C(N/N=C/c1cc(Br)ccc1OC(=O)c1ccc(Br)cc1)c1ccncc1 | 95.9* | -1.9 | -3.7 | -95.9 | -6.5
Cc1ccc(S(=O)(=O)O/N=C2\CCCc3ccccc32)cc1 | 21.7 | -6.7 | -3.6 | -21.7 | -1.5
COc1cc(/C=N/n2nnnc2Nc2ccccc2)cc(OC)c1OC | 89.1* | 2.5 | -7.7 | -89.1 | -22.9
O=C1NC2(CCCCCC2)N=C1c1ccc(F)cc1 | 2.2 | -1.8 | 0.2 | -2.2 | 66.1*
COCCN(CC(=O)Nc1ccccc1C(F)(F)F)C(=O)/C=C/c1ccc2ccccc2n1 | -4.4 | -5.1 | 0.0 | 4.4 | 15.6
COc1cccc(Oc2ccc(S(=O)(=O)N3CCCC3)cc2[N+](=O)[O-])c1 | 23.9 | -1.9 | -0.1 | -23.9 | 0.5
Nc1nonc1C(=O)N/N=C/c1cc(Br)ccc1O | 137.7* | 1.0 | -1.4 | -137.7 | 0.3
Cc1cccc(OCC(=O)N(Cc2ccc(C)o2)C2CCS(=O)(=O)C2)c1 (centres undefined) | 5.5 | -0.9 | 1.0 | -5.5 | x
Cc1nnc(NC(=O)CSc2nnc3c(n2)[nH]c2ccc(Br)cc23)s1 | x | 153.4* | -0.2 | x | x
Cc1cccc(NC(=O)CCc2c(C)nn(-c3ccc(N4CCOCC4)nn3)c2C)c1 | 61.2 | 6.4 | 0.0 | -61.2 | -3.4
COc1ccc(C(C[N+](=O)[O-])c2c(-c3ccccc3)cc3ccccn23)cc1OC (centres undefined) | 17.5 | 2.9 | 1.0 | -17.5 | -1.0
Cc1[nH]nc(NCCO)c1[N+](=O)[O-] | 6.5 | -5.1 | 4.5 | -6.5 | 30.9*
CCCSc1nc2c3c(sc2c(=O)[nH]1)CC(C)(CC)OC3 (centres undefined) | -2.5 | -13.9 | 0.1 | 2.5 | -3.2
O=C(COc1ccccc1)Nc1nc(-c2ccc(S(=O)(=O)N3CCOCC3)cc2)cs1 | 53.5 | -8.4 | x | -53.5 | -10.1
CCOC(=O)c1sc(=NC(=O)c2cc(OC)c(OC)c(OC)c2)n(C)c1C | 74.4* | -2.2 | -2.2 | -74.4 | -2.9
COc1ccc(/C=N\NC(=O)c2ccccc2F)cc1COc1ccc(F)cc1 | 10.0 | -1.5 | 0.7 | -10.0 | -1.8
